PRMT1 FP inh – PRMT1 (human) inhibition, primary screen; actives 1.3% (n = 370,000); Q99873; inhibition, % at 2.79 µM; recombinant PRMT1, activity-based probe fluorescence polarization;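 active means inhibition above about 21% made by adding two undisclosed values, limit read from the data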
Target sequence (Q99873 whole entry, looked up): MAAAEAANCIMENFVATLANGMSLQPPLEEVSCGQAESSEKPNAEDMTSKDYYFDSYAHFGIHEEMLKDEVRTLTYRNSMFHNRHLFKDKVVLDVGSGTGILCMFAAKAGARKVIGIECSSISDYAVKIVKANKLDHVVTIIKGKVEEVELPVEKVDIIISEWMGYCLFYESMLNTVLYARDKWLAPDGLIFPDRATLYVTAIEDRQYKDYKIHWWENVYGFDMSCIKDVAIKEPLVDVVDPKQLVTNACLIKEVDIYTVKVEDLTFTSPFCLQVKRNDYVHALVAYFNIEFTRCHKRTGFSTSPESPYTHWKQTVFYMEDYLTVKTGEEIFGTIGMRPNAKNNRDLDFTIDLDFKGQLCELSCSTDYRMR
PAD4 FP inh – inhibitors of human PAD4; recombinant PAD4, RCA probe fluorescence polarization; inhibition, % at 6.36 µM; actives 0.41% (n = 330,000); AID 485272;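 active means percent inhibition above a cutoff equal to the mean of all tested compounds plus 3 SD, cut at about 15% in these data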
TDP2 absorb – TDP2 (human) inhibition, absorbance primary screen; actives 0.34% (n = 370,000); inhibition, % at 12.8 µM; recombinant TDP2, T5PNP hydrolysis, p-nitrophenol absorbance 415 nm; O95551;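 active means inhibition above the mean of all tested compounds plus 3 SD, set per campaign, cut at about 25% in these data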
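Test system: human TDP2 enzyme; Input: 120 nM TDP2 per well; Buffer or medium: Mg2+-containing Tris-HCl buffer, pH 7.5; Reagent: 5 mM T5PNP; Dosing: 12.8 µM single point, 1% DMSO; Incubation: reaction 2 h, 37 °C; Detection: p-Nitrophenol epi absorbance; Read-out: % inhibition relative to enzyme-containing and enzyme-free wells; Replicates: single well per compound.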
GSTO1 counter – GSTO1 inhibition, counter-screen for RBBP9 inhibitors; inhibition, % at 5.96 µM; actives 1.1% (n = 300,000); recombinant GSTO1, activity-based probe fluorescence polarization;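 active means inhibition above the campaign mean inhibition plus 3 SD, cut at about 35% in these data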
Target sequence (P78417 whole entry, looked up): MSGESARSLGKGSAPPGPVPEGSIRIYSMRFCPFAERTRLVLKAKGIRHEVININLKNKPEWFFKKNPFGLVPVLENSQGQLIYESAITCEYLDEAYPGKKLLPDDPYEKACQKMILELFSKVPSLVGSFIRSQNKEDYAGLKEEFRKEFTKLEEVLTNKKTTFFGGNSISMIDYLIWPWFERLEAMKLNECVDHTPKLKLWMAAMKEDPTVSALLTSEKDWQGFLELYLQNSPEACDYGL
eLon inh – inhibitors of E. coli Lon protease | P0A9M0 | actives 0.42% (n = 360,000) | purified E. coli Lon protease, fluorescence polarization | inhibition, % at 7.94 µM; in the data active means inhibition above about 13%, passing the limit was not always enough
Of the large screens only hits and unclear results are named; the others gave an inactive call. Shown are actives, neighbours in structure and some others; about 2.5% of the full set was active somewhere.

O=C(CN1C(=O)C2CCCCN2C(=O)c2ccccc21)N1CCCC1 (stereo unspecified)	none (no result: PAD4 FP inh, GSTO1 counter, eLon inh)
CCCCOc1ccc(C2OC34CCCCC3C(C#N)(C#N)C2(C#N)C(=N)O4)cc1 (stereo unspecified)	none (no result: PRMT1 FP inh, TDP2 absorb)
Cc1ccc(NC(=O)CSc2nnc(CSc3nc(C)cc(C)n3)n2Cc2ccco2)c(C)c1	none
CCOc1cc(C2CC(=O)N3CN(C4CCCCC4)CSC3=C2C#N)ccc1O (stereo unspecified)	PRMT1 FP inh 32.4
O=C(N[C@H](Cc1ccccc1)C(=O)N1CCN(C(=O)N2CCCCC2)CC1)[C@H]1O[C@@H](n2ccc(=O)[nH]c2=O)[C@H](O)[C@@H]1O	none (no result: PAD4 FP inh, GSTO1 counter, eLon inh)
CC(=O)Nc1ccc(-n2c(C)ccc2-c2ccccc2)cc1	PRMT1 FP inh 22.6
C[C@]12CC[C@@H]3c4cc(O)c(O)cc4CC[C@H]3[C@@H]1CC[C@@H]2O	PRMT1 FP inh 33.2, GSTO1 counter 42.4
COc1cc(-c2nnc(SCC(=O)N3C(C)CCCC3C)o2)cc(OC)c1OC (stereo unspecified)	none (no result: PAD4 FP inh, GSTO1 counter, eLon inh)
Cc1ccc(OCC(=O)c2ccc(Cl)s2)c([N+](=O)[O-])n1	PRMT1 FP inh 24.3
CC1(C)CC(=O)C(CSC(=O)c2ccccc2)C(=O)C1	PRMT1 FP inh 24.1 (no result: PAD4 FP inh, GSTO1 counter)
C[C@H](NC(=O)C[C@@H]1C[C@@H]2c3cc(NC(=O)C4CCC4)ccc3O[C@@H]2[C@@H](CO)O1)c1ccccc1	none (no result: PAD4 FP inh, GSTO1 counter, eLon inh)
COC(=O)c1ccc(C)c(NC(=O)CCSc2ccc(C)cc2)c1	none
Nc1ccccc1Sc1nc2ccccc2[nH]1	PRMT1 FP inh 52.0
Nc1nc(CCl)nc(N(c2ccccc2)c2ccccc2)n1	GSTO1 counter 77.9
O=C(CSc1nnc(-c2ccco2)o1)c1ccccc1	none
Cc1ccc(C2CC(=O)Oc3cc(C)cc(C)c32)cc1 (stereo unspecified)	none (no result: GSTO1 counter)
CC(C)(C)c1ccc(O)c(N=Cc2cc(Br)ccc2O)c1	PRMT1 FP inh 21.3, GSTO1 counter 35.2
COC(=O)[C@]12C[C@H](CC(=O)N3CCN(C(=O)c4ccco4)CC3)C(=O)N(Cc3ccco3)C1=C[C@H](C(C)C)O[C@@H]2C1CC1	none (no result: PAD4 FP inh, GSTO1 counter, eLon inh)
COC(=O)C1CN(Cc2ccc(F)cc2)CCS(=O)(=O)N1Cc1ccc(OC)cc1 (stereo unspecified)	none (no result: PAD4 FP inh, GSTO1 counter, eLon inh)
CCN(CC)c1cccc(OCC(=O)N(C)CCC#N)c1	PAD4 FP inh 44.9
CC(=O)ON=C1C=CC(=C(C#N)c2ccccc2)C=C1	PRMT1 FP inh 23.9 (no result: PAD4 FP inh, GSTO1 counter)
CCN(C[C@H]1N[C@@](CC)(C(=O)OC)[C@H]2C(=O)N(C)C(=O)[C@@H]12)C(C)=O	none (no result: GSTO1 counter)
COc1cc(OC)cc(-c2c(-c3cccs3)c3cc(Br)ccc3n2C)c1	PRMT1 FP inh 24.8 (no result: GSTO1 counter)
NS(=O)(=O)c1ccc2c(c1)C1C=CCC1C(C1CC=CCC1)N2 (stereo unspecified)	PRMT1 FP inh 36.7, GSTO1 counter 36.5
O=C(CN1C(=O)S/C(=C\c2ccccc2F)C1=O)Nc1ccccc1O	PRMT1 FP inh 21.7
COC(=O)[C@@]1(OC(C)=O)CC(OC(C)=O)[C@H](OC(C)=O)[C@H](OC(C)=O)C1Br (stereo partly specified)	none (no result: PAD4 FP inh, GSTO1 counter, eLon inh)
Cc1nn(CCC(=O)NNC(=O)Nc2ccccc2F)c(C)c1[N+](=O)[O-]	none (no result: PAD4 FP inh, GSTO1 counter, eLon inh)
CCCOc1ccc(N2C(=O)CC(N(O)c3ccccc3)C2=O)cc1 (stereo unspecified)	none
COC(=O)Oc1nsnc1N1CCOCC1	PRMT1 FP inh 81.4
CC(=O)Nc1ccc(S(=O)(=O)NC2=C(N3CCN(Cc4ccccc4)CC3)C(=O)c3ccccc3C2=O)cc1	none
COc1ccc(OC)c(NC(=O)Nc2ccccc2C)c1	none
COc1ccc(N(C(C)=O)S(=O)(=O)c2cc(OC)ccc2OC)cc1	none
O=C(CNc1ccc2ccccc2c1)N/N=C/c1ccncc1	PRMT1 FP inh 21.6
COc1cc(/C=N/Nc2nc3ccccc3[nH]2)cc(OC)c1O	GSTO1 counter 73.3
Cc1cc(-c2nnc(SCC(=O)Nc3nc(-c4ccccc4)cs3)o2)no1	PRMT1 FP inh 24.7
COc1ccc(CCC(=O)Nc2c(-c3ccc(N(C)C)cc3)[nH][nH]c2=O)cc1	TDP2 absorb 60.1 (no result: PAD4 FP inh, GSTO1 counter)
Cn1c2ccc(F)cc2c2ncn(Cc3ccco3)c(=O)c21	PRMT1 FP inh 21.9
COC(=O)[C@]12CCCCC=C1N(Cc1ccc(OC)cc1)C(=O)[C@@H]2CC(=O)NCC12CC3CC(CC(C3)C1)C2	none (no result: PAD4 FP inh, GSTO1 counter, eLon inh)
C=CCc1cccc(/C=N/c2ncccc2O)c1O	PRMT1 FP inh 21.8
CCCSc1ccc(-c2nn(-c3ccccc3)cc2/C=C(/C#N)C(=O)N2CCOCC2)cc1	none
CN(C)c1ccc(N=C/C=C2\N(C)c3ccccc3C2(C)C)cc1	PRMT1 FP inh 23.5
C[C@H]1[C@@H](NC(=O)Cc2ccsc2)CC[C@@]23CCCN2C(=O)CCC[C@@H]13	none (no result: PAD4 FP inh, GSTO1 counter, eLon inh)
CCCCN(C(=O)c1cc(-c2ccco2)nc2ccccc12)c1c(N)n(CCCC)c(=O)[nH]c1=O	PRMT1 FP inh 22.2
O=C(CSC1=Nc2ccccc2C2CC=NN12)Nc1ccc(F)c(F)c1F (stereo unspecified)	PRMT1 FP inh 22.4 (no result: GSTO1 counter)
O=C1c2sc3nc4n(c(=O)c3c2CCC1Br)CCCCC4 (stereo unspecified)	GSTO1 counter 55.0
C(=N\Nc1nc2ccccc2[nH]1)/c1ccc2c(c1)OCO2	none (no result: PAD4 FP inh, GSTO1 counter)
COc1cc(CNCc2ccncc2)cc(Br)c1OCc1ccccc1F	none
COC(=O)[C@H](CO)NS(=O)(=O)c1ccc(C)cc1	none (no result: GSTO1 counter)
COc1ccc(Cc2nnc(SCC(=O)c3ccc(OC)cc3)o2)cc1	GSTO1 counter 36.7
Fc1cccc(C[n+]2csc3ccccc32)c1	PRMT1 FP inh 75.2
Cc1c(C(=O)NNc2cc(=O)n(C)c(=O)n2C)cccc1[N+](=O)[O-]	PRMT1 FP inh 23.3
Cc1ccccc1/C=C1\SC(=S)N(/N=C/c2cc([N+](=O)[O-])ccc2O)C1=O	GSTO1 counter 35.0
NC(=O)c1ncn([C@@H]2O[C@H](C(=O)N[C@H](Cc3c[nH]c4ccccc34)C(=O)O)[C@@H](O)[C@H]2O)n1	none (no result: PAD4 FP inh, GSTO1 counter, eLon inh)
Cc1n[nH]c(=S)n(NC(=O)CC(=O)Nn2c(=S)[nH]nc(C)c2=O)c1=O	none
O=C(CCl)NC(=O)NC12CC3CC(CC(C3)C1)C2	GSTO1 counter 89.2
C/C(=N\NS(=O)(=O)c1ccc([N+](=O)[O-])cc1)c1c[nH]c2ccccc12	none
CC(C(=O)N(C)Cc1cccc(F)c1)N1CCN(S(=O)(=O)c2ccc3c(c2)OCCCO3)CC1 (stereo unspecified)	none (no result: PAD4 FP inh, GSTO1 counter)
COC(=O)[C@@]12C[C@@H](CC(=O)N3CCC(c4ccccc4)CC3)C(=O)N(CCc3ccc(OC)c(OC)c3)C1=CCC(C)(C)C2	none (no result: PAD4 FP inh, GSTO1 counter, eLon inh)
O=S1(=O)c2c(cccc2N2CCSCC2)Oc2ccccc2CN1Cc1cn(Cc2cccc(C(F)(F)F)c2)nn1	none (no result: PAD4 FP inh, GSTO1 counter, eLon inh)
S=c1[nH]nc(-c2cc(-c3ccccc3)n[nH]2)n1/N=C/C=C/c1ccccc1	none
O=C1CC(c2ccc(Cl)cc2)c2c(O)cc(O)cc2O1 (stereo unspecified)	GSTO1 counter 37.4
O=C(Oc1ccc(OC(=O)c2ccncc2)cc1)c1ccncc1	GSTO1 counter 35.0
O=C(Cn1c(=O)n(Cc2ccco2)c(=O)c2c3c(sc21)CCCCC3)Nc1ccccc1	PRMT1 FP inh 23.9
Nc1c(/C=C2/C=CC(=O)C(O)=C2)c(=O)nc2sc(CC(=O)N3CCCCC3)nn12	GSTO1 counter 41.5
CCCCCCCCN1C(=O)[C@@H](CC(=O)NCc2cccs2)C[C@@]2(C(=O)OC)C1=C[C@H](COCc1ccccc1)O[C@@H]2C	none (no result: PAD4 FP inh, GSTO1 counter, eLon inh)

Source: PubChem (The Scripps Research Institute Molecular Screening Center)
